Structures are written as SMILES. In brackets after ≈: the same amount, converted by molar mass. Activity calls are given as the source filed them. The calls are words filed in the database; no cut-off is given here.

Assay [1] concerns Vesicular stomatitis virus. The assay is described as follows: Antiviral activity against Vesicular stomatitis virus infected in primary rabbit kidney cells assessed as inhibition of virus-induced cytopathogenicity treated immediately after virus adsorption measured 2 days after virus infection. The assay is classed as functional. The note with it: 48 h. In general terms: Cytopathic effects are the visible damage that an infection or toxin causes in cultured cells.

A further assay has as its system Human alphaherpesvirus 1. Nature of the assay: Antiviral activity against Herpes simplex virus 1 infected in primary rabbit kidney cells assessed as inhibition of virus-induced cytopathogenicity treated immediately after virus adsorption measured 3 days after virus infection. The assay is classed as functional. The note with it: Human alphaherpesvirus 1, 72 h. An outline of the steps: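 Compound added right after virus adsorption; 100 CCID50 virus per culture. Cytopathogenicity was scored once complete in untreated infected controls. The value is the concentration giving 50% inhibition of viral cytopathogenicity.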

For the next assay, the system named is Poliovirus 1. The assay is described as follows: Antiviral activity against Poliovirus type 1 infected in human HeLa cells assessed as inhibition of virus-induced cytopathogenicity treated immediately after virus adsorption measured 2 days after virus infection. The format is functional. The note with it: Enterovirus C, 48 h.
A further assay has as its system Coxsackievirus B4. Nature of the assay: Antiviral activity against Coxsackievirus B4 infected in human HeLa cells assessed as inhibition of virus-induced cytopathogenicity treated immediately after virus adsorption measured 2 days after virus infection. The note with it: Enterovirus B, 48 h. The format is functional.
A further assay has as its system kidney. Nature of the assay: Inhibition of DNA synthesis in primary rabbit kidney cells assessed as inhibition of [3H]thymidine incorporation into DNA at 100 ug/mL. Conditions: Oryctolagus cuniculus. The assay is classed as functional, cell-based. An outline of the steps: (§1)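 Host-cell DNA synthesis in primary rabbit kidney cells, measured as [methyl-3H]thymidine incorporation into DNA. ID50 is the dose inhibiting thymidine incorporation by 50%. The highest concentration tested was 100 μg/mL.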
(Uptake of a labelled nucleoside into DNA is a usual measure of proliferation.)

Assay [2] can be described thus: Inhibition of DNA synthesis in primary rabbit kidney cells assessed as inhibition of [3H]thymidine incorporation into DNA. The format is functional. The note with it: Oryctolagus cuniculus, read-out: ID50 (the source's name). An outline of the steps: as §1

`CO[C@@H]1[C@H](O)[C@@H](CO)O[C@H]1n1cnc(C(N)=O)n1`: the MIC50 (in assay [1]; with Human alphaherpesvirus 1; with Poliovirus 1; in the assay with Coxsackievirus B4) was above 200 µg/mL each time. For the same molecule, the inhibition result in the assay with kidney is “inactive”.
Regarding `CO[C@H]1[C@@H](O)[C@H](n2cnc(C(N)=O)n2)O[C@@H]1CO`, the MIC50 (in assay [1]; in the assay with Human alphaherpesvirus 1; in the assay on Poliovirus 1; in the assay on Coxsackievirus B4) was above 200 µg/mL each time. Also, the inhibition result with kidney was “inactive”.
For `NC(=O)c1ncn([C@@H]2O[C@H](CO)[C@@H](O)[C@H]2O)n1` [RIBAVIRIN], the MIC50 in assay [1] is 70 µg/mL (≈ 287 µM); in the assay with Human alphaherpesvirus 1, 20 µg/mL (≈ 81.9 µM); in the assay on Poliovirus 1, 40 µg/mL (≈ 164 µM); in the assay on Coxsackievirus B4 it was 40 µg/mL (≈ 164 µM). The IC50 in assay [2] worked out at 20 µg/mL (≈ 81.9 µM).

(Values after ChEMBL document CHEMBL3244367, “Synthesis and determination of antiviral activity of the 2'(3')-O-methyl derivatives of ribavirin (1-beta-D-ribofuranosyl-1,2,4-triazole-3-carboxamide)” (1977).)
